From PubChem BioAssay
OXTR potentiate – human OXTR potentiation | CHO-OTR cells, Fluo-8 calcium fluorescence, potentiator mode; 0% = oxytocin EC15, 100% = EC100 | P30559 | activation, % at 3 µM | actives 0.061% (n = 320,000) | AID 2445;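 active means activation above that plate's cutoff, the mean activation of tested compounds plus 3 SD, cut at about 6.6% in these data, passing the limit was not always enough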;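 further: 100% uses oxytocin at 75 nM as the full agonist control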
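Dosing: Single dose, 3.0 µM nominal final compound concentration | Material: Human OTR in CHO cells | Technique: Kinetic Fluo-8 calcium fluorescence | Benchmarks: EC15 oxytocin alone as 0%, 75 nM oxytocin as 100% | Probe or stimulus: Oxytocin at about EC15, sub-maximal agonist stimulus | Incubation: Compound 6 min at room temperature before oxytocin, 100 s read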
TAAR1 antag – antagonists of human TAAR1. Q96RJ0. CHO RD-HGA16 TAAR1, Fluo-8 calcium fluorescence, antagonist. inhibition, % at 3 µM. actives 1.5% (n = 360,000). AID 624466;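 active means inhibition above a per-plate cutoff, the mean inhibition of test compounds on that plate plus 3 SD, cut at about 49% in these data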;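 further: 0% = DMSO plus EC80 beta-PEA response and 100% = DMSO alone without agonist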
Target sequence (Q96RJ0 whole entry, looked up): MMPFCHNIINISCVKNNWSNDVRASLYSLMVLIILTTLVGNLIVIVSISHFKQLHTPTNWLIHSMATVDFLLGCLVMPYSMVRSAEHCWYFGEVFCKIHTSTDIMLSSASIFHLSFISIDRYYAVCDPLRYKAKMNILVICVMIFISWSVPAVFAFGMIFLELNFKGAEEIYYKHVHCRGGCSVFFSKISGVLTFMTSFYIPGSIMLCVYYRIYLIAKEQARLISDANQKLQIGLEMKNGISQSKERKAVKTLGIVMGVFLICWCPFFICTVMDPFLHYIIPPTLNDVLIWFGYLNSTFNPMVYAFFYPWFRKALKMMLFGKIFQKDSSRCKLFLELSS
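Test system – hTAAR1-expressing CHO RD-HGA16 cells, Gα16-coupled · Also added – β-PEA at EC80 concentration, post-compound challenge · Compound – 3 µM, single point · Incubation – dye loading 75 min at 37 °C, then 30 min room temperature · Measured by – Fluo-8 intracellular calcium dye fluorescence, real-time kinetic reads · Benchmarks – vehicle and agonist controls · Replicates – singlicate, one well per test compound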
TAAR1 agonist – human TAAR1 agonism; Q96RJ0; CHO RD-HGA16 TAAR1, Fluo-8 calcium fluorescence; vehicle wells 0%, saturating PEA agonist 100%; activation, % at 3 µM; actives 0.99% (n = 360,000); AID 624467;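 active means activation above the mean activation of all test compounds in the run plus 3 SD, cut at about 38% in these data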
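Benchmarks: low control DMSO, high control PEA (EC100); System: CHO RD-HGA16 cells carrying human TAAR1 plus Gα16; Detection: Fluo-8 fluorescence, 5 s baseline then 140 s kinetic read; Schedule: 17-24 h plating, Fluo-8 75 min 37 °C, 30 min RT; Read-out basis: % activation from peak over basal fluorescence ratio, DMSO-to-PEA scaled.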
V1aR counter – V1a receptor agonism, counter-screen for OXTR agonists. actives 0.25% (n = 320,000). activation, % at 3 µM. P37288. CHO-V1R cells, Fluo-8 calcium fluorescence, agonist mode; 0% DMSO, 100% 3 nM vasopressin;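 active means activation above the mean activation of all tested compounds plus 3 SD, per screening run, cut at about 20% in these data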;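 further: signal is peak over basal fluorescence ratio across a 100 second FLIPR read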
OXTR ag – activates the human oxytocin receptor. P30559. CHO-OTR cells, Fluo-8 calcium fluorescence; normalized: DMSO 0%, oxytocin 100%. activation, % at 3 µM. actives 0.32% (n = 320,000). AID 2435;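 active means activation above the mean of all tested compounds plus 3 SD, cutoff set per screening run, cut at about 20% in these data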;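 further: peak over basal fluorescence ratio from a 100 s FLIPR kinetic read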
* marks the source's active call; other numbers are inactive results; x = not tested or not shown. Most compounds without a hit are left out; they make up all but 2.3% or so of the library.

SMILES	OXTR potentiate	TAAR1 antag	TAAR1 agonist	V1aR counter	OXTR ag
Cc1cc(C)cc(N(CC(=O)NCCSc2ccccn2)S(=O)(=O)c2ccccc2)c1	-8	49*	7	-2	-2
Cc1ccc(C(O)c2ncc(-c3cccc(C(F)(F)F)c3)[nH]2)cc1 (centres undefined)	x	-22	5	x	x
COc1ccc([C@H]2CC(=O)C=C(c3cccc(OC)c3OC)C2)cc1OC	-9	52*	14	9	12
COc1ccc(-n2sc3ccc(F)cc3c2=O)cc1	-5	45	50*	10	12
O=C(Nn1c(O)c(C=C2N=c3ccccc3=N2)sc1=S)c1ccccc1	-10	48	38*	2	4
O=C(O)CC/C(=C\c1cccc(NC(=O)c2ccccc2Cl)c1)c1nc2ccccc2s1	-8	50*	12	4	1
O=C(c1ccco1)N1CCN(S(=O)(=O)c2ccc(C3CCCCC3)cc2)CC1	-7	15	13	5	3
COC(=O)CC1COc2ccccc2N1C(=O)c1ccc(OC)cc1 (centres undefined)	-5	6	5	-1	-1
CC(CCc1ccccc1)NC(=O)c1ccc(C(=O)NC(C)CCc2ccccc2)cc1 (centres undefined)	-4	-1	1	1	1
COc1ccccc1CCNC(=O)C(=O)NCC1OCCN1S(=O)(=O)c1ccc(OC)c(OC)c1 (centres undefined)	-4	-17	40*	3	1
Cc1ccccc1-c1ccc(CN2C(C)C(=O)N(Cc3cn(Cc4ccco4)nn3)CCS2(=O)=O)cc1 (centres undefined)	x	-20	2	x	x
N#Cc1ccc(-c2ccc(OCC(O)Cn3nnc4ccccc43)cc2)cc1 (centres undefined)	-19	56*	13	10	11
CCC(c1nnc(SCC(=O)Nc2ccc(N3CCOCC3)cc2)n1Cc1ccccc1)N(C)C (centres undefined)	-11	-20	2	0	0
Cc1cccc(NS(=O)(=O)c2cc3c4c(c2)C(C)C(=O)N4CCC3)c1 (centres undefined)	-1	-28	0	0	-1
COC(=O)c1c(-c2ccc(C)cc2)csc1NC(=O)Cc1ccc(OC)c(OC)c1	x	55*	4	x	x
CN(C)c1ccc(NC(=O)Nc2ccc3snnc3c2)cc1	-32	58*	22	9	10
CN(c1ccccc1)S(=O)(=O)c1cccc(NC(=O)c2cccc(C#N)c2)c1	-12	66*	21	5	5
Cn1c2ccccc2c(=O)c2c(=O)n(C3CCCCCC3)c(C3CCCCC3)nc21	x	1	38*	x	x
Fc1ccc2nc(C3CCN(Cc4nc(CC5CC5)no4)CC3)[nH]c2c1	-10	-8	-1	0	0
COc1ccc(-c2nn(-c3ccccc3)cc2C(=O)N2CCN(S(=O)(=O)c3ccccc3C#N)CC2)cc1	0	50*	4	0	0
Oc1ccc(Cl)cc1CNCc1ccc(Cl)cc1	-10	8	49*	4	15
CN(c1ccccc1)S(=O)(=O)c1ccc(NC(=O)c2nc(S(C)(=O)=O)ncc2Cl)cc1	-9	49*	18	3	2
O=C(NCCN1CCC(n2c(=O)[nH]c3ccccc32)CC1)c1ccccc1Cl	x	12	5	x	x
O=C(/C=C/c1ccccc1)Nc1cccc(C(=O)NCCCCc2ccccc2)c1	x	67*	12	x	x
CCOC(=O)Cc1c(C)nc(Cc2ccc(OC(C)C)cc2)[nH]c1=O	3	1	1	0	0
CCOc1cccc2sc(N(CCCN(C)C)C(=O)c3ccc(S(=O)(=O)N(C)Cc4ccccc4)cc3)nc12	-12	54*	35	10	17
C=CCC[C@H](Cc1ccc(F)cc1)C(=O)OC[C@@H](Cc1c[nH]c2ccccc12)NC(=O)[C@H](CC=C)CC(=O)N(CCO)Cc1ccccc1	-9	65*	14	0	0
COc1ccc(OC(=O)N(C)C[C@H]2OCc3cn(nn3)CCCC(=O)N([C@H](C)CO)C[C@@H]2C)cc1	x	3	1	x	x
